# Laboratory results from ChEMBL document CHEMBL2331220, “Benzimidazole clubbed with triazolo-thiadiazoles and triazolo-thiadiazines: new anticancer agents” (2013).
# How the values were obtained:
# Type in all cases: functional
# SF-268 = test: Cytotoxicity against human SF268 cells after 48 hrs by SRB assay; details: SF-268, 48 h
# How it was run: (§1)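 NCI 60-line five-dose screen. Cells were preincubated 24 h at 37 °C under 5% CO2 and 100% humidity, and time-zero plates were TCA-fixed when compound was added. Five 10-fold concentrations (0.01–100) were tested for 48 h. Cells were fixed with cold TCA (final 10%, 60 min, 4 °C), stained with 0.4% SRB for 10 min, and read at 515 nm. GI50, TGI and LC50 came from growth-percentage formulas, with out-of-range values given as > or <.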
# A549 = test: Cytotoxicity against human A549 cells after 48 hrs by SRB assay; details: A549, 48 h; how it was run: as §1
# U-251 = test: Cytotoxicity against human U251 cells after 48 hrs by SRB assay; details: U-251, 48 h
# How it was run: (§2)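 NCI 60-line five-dose screen: cells plated, held 24 h at 37 °C, 5% CO₂ before treatment, with a TCA-fixed time-zero plate. Five final concentrations (0.01–100 µM, 10-fold dilutions) for 48 h. Cells fixed with cold TCA (10% final) and stained with 0.4% SRB in 1% acetic acid. Dye dissolved in 10 mM Tris and read at 515 nm. GI₅₀, TGI and LC₅₀ taken from percent-growth curves.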
# MDA-MB-468 = test: Cytotoxicity against human MDA-MB-468 cells after 48 hrs by SRB assay; details: MDA-MB-468, 48 h; how it was run: as §1
# [1] = Cytotoxicity against human EKVX cells after 48 hrs by SRB assay; how it was run: as §1
# T47D = test: Cytotoxicity against human T47D cells after 48 hrs by SRB assay; how it was run: as §2
# IGROV-1 = test: Cytotoxicity against human IGROV1 cells assessed as cell growth at 10 uM after 48 hrs by SRB assay relative to control; details: IGROV-1, 48 h, read-out: Activity
# How it was run: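 Single-dose NCI screen. Compound was added at 1 × 10^-5 M and cultures were incubated 48 h. End point was sulforhodamine B protein staining, reported as percent growth of treated cells versus untreated control cells.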
# SK-MEL-5 = test: Cytotoxicity against human SK-MEL-5 cells after 48 hrs by SRB assay; details: SK-MEL-5, 48 h; how it was run: as §1
# NCI-H522 = test: Cytotoxicity against human NCI-H522 cells after 48 hrs by SRB assay; details: NCI-H522, 48 h; how it was run: as §1
# NCI-H322M = test: Cytotoxicity against human NCI-H322M cells after 48 hrs by SRB assay; how it was run: as §1
# SNB-19 = test: Cytotoxicity against human SNB19 cells after 48 hrs by SRB assay; details: SNB-19, 48 h; how it was run: as §2
# COLO 205 = test: Cytotoxicity against human COLO205 cells after 48 hrs by SRB assay; details: COLO 205, 48 h; how it was run: as §1
# BT-549 = test: Cytotoxicity against human BT549 cells after 48 hrs by SRB assay; details: BT-549, 48 h; how it was run: as §1
# SR = test: Cytotoxicity against human SR cells after 48 hrs by SRB assay; how it was run: as §2
# NCI-H460 = test: Cytotoxicity against human NCI-H460 cells after 48 hrs by SRB assay; details: NCI-H460, 48 h; how it was run: as §1
# OVCAR-4 = test: Cytotoxicity against human OVCAR4 cells after 48 hrs by SRB assay; details: OVCAR-4, 48 h; how it was run: as §1
# DU-145 = test: Cytotoxicity against human DU145 cells after 48 hrs by SRB assay; details: DU-145, 48 h; how it was run: as §1
# SW-620 = test: Cytotoxicity against human SW620 cells after 48 hrs by SRB assay; details: SW-620, 48 h; how it was run: as §2
# [2] = read-out: LC50 (the source's name)
# [3] = read-out: pLC50 (the source's name) (converted)
smiles,measurement,setting,value
O=C(CCc1nnc2sc(-c3ccc(Cl)cc3Cl)nn12)c1nc2ccccc2[nH]1,GI50,SF-268; read-out: GI50,0.74 µM
same,CC50,SF-268; [2],5.15 µM
same,TGI,SF-268; read-out: TGI,2.14 µM
same,GI50,SF-268; read-out: pGI50 (converted),0.741 µM
same,CC50,SF-268; [3],5.13 µM
same,TGI,SF-268; read-out: pTGI (converted),2.14 µM
same,GI50,A549; read-out: GI50,2.07 µM
same,CC50,A549; [2],> 100 µM
same,TGI,A549; read-out: TGI,5.63 µM
same,GI50,A549; read-out: pGI50 (converted),2.09 µM
same,CC50,A549; [3],> 100 µM
same,TGI,A549; read-out: pTGI (converted),5.62 µM
same,GI50,U-251; read-out: GI50,1.28 µM
same,CC50,U-251; [2],5.34 µM
same,TGI,U-251; read-out: TGI,2.61 µM
same,GI50,U-251; read-out: pGI50 (converted),1.29 µM
same,CC50,U-251; [3],5.37 µM
same,TGI,U-251; read-out: pTGI (converted),2.63 µM
same,GI50,MDA-MB-468; read-out: GI50,0.699 µM
same,LC50,MDA-MB-468; read-out: LC50,5.41 µM
same,TGI,MDA-MB-468; read-out: TGI,2.15 µM
same,GI50,MDA-MB-468; read-out: pGI50 (converted),0.692 µM
same,LC50,MDA-MB-468; read-out: pLC50 (converted),5.37 µM
same,TGI,MDA-MB-468; read-out: pTGI (converted),2.14 µM
same,GI50,[1]; read-out: GI50,1.53 µM
same,TGI,[1]; read-out: TGI,3.69 µM
same,GI50,[1]; read-out: pGI50 (converted),1.55 µM
same,TGI,[1]; read-out: pTGI (converted),3.72 µM
same,GI50,T47D; read-out: GI50,0.753 µM
same,LC50 (concentration giving 50% net cell kill),T47D; read-out: LC50,7.06 µM
same,TGI,T47D; read-out: TGI,2.51 µM
same,GI50,T47D; read-out: pGI50 (converted),0.759 µM
same,LC50 (concentration giving 50% net cell kill),T47D; read-out: pLC50 (converted),7.08 µM
same,TGI,T47D; read-out: pTGI (converted),2.51 µM
same,growth at 10 µM,IGROV-1,0.38%
same,GI50,SK-MEL-5; read-out: GI50,1.39 µM
same,CC50,SK-MEL-5; [2],5.19 µM
same,TGI,SK-MEL-5; read-out: TGI,2.69 µM
same,GI50,SK-MEL-5; read-out: pGI50 (converted),1.38 µM
same,CC50,SK-MEL-5; [3],5.25 µM
same,TGI,SK-MEL-5; read-out: pTGI (converted),2.69 µM
same,GI50,NCI-H522; read-out: GI50,1.28 µM
same,CC50,NCI-H522; [2],6.82 µM
same,TGI,NCI-H522; read-out: TGI,2.96 µM
same,GI50,NCI-H522; read-out: pGI50 (converted),1.29 µM
same,CC50,NCI-H522; [3],6.76 µM
same,TGI,NCI-H522; read-out: pTGI (converted),2.95 µM
same,GI50,NCI-H322M; read-out: GI50,1.76 µM
same,CC50,NCI-H322M; [2],7.94 µM
same,TGI,NCI-H322M; read-out: TGI,3.74 µM
same,GI50,NCI-H322M; read-out: pGI50 (converted),1.78 µM
same,CC50,NCI-H322M; [3],7.94 µM
same,TGI,NCI-H322M; read-out: pTGI (converted),3.72 µM
same,GI50,SNB-19; read-out: GI50,1.37 µM
same,CC50,SNB-19; [2],> 100 µM
same,TGI,SNB-19; read-out: TGI,5.44 µM
same,GI50,SNB-19; read-out: pGI50 (converted),1.38 µM
same,CC50,SNB-19; [3],> 100 µM
same,TGI,SNB-19; read-out: pTGI (converted),5.5 µM
same,GI50,COLO 205; read-out: GI50,0.767 µM
same,CC50,COLO 205; [2],5.5 µM
same,TGI,COLO 205; read-out: TGI,2.21 µM
same,GI50,COLO 205; read-out: pGI50 (converted),0.759 µM
same,CC50,COLO 205; [3],5.5 µM
same,TGI,COLO 205; read-out: pTGI (converted),2.19 µM
same,GI50,BT-549; read-out: GI50,2.16 µM
same,LC50,BT-549; read-out: LC50,> 100 µM
same,TGI,BT-549; read-out: TGI,4.77 µM
same,GI50,BT-549; read-out: pGI50 (converted),2.14 µM
same,LC50,BT-549; read-out: pLC50 (converted),> 100 µM
same,TGI,BT-549; read-out: pTGI (converted),4.79 µM
same,GI50,SR; read-out: GI50,0.333 µM
same,CC50,SR; [2],> 100 µM
same,TGI,SR; read-out: TGI,> 100 µM
same,GI50,SR; read-out: pGI50 (converted),0.331 µM
same,CC50,SR; [3],> 100 µM
same,TGI,SR; read-out: pTGI,> 100 µM
same,GI50,NCI-H460; read-out: GI50,0.766 µM
same,CC50,NCI-H460; [2],5.21 µM
same,TGI,NCI-H460; read-out: TGI,2.17 µM
same,GI50,NCI-H460; read-out: pGI50 (converted),0.759 µM
same,CC50,NCI-H460; [3],5.25 µM
same,TGI,NCI-H460; read-out: pTGI (converted),2.19 µM
same,GI50,OVCAR-4; read-out: GI50,0.971 µM
same,CC50,OVCAR-4; [2],8.04 µM
same,TGI,OVCAR-4; read-out: TGI,2.82 µM
same,GI50,OVCAR-4; read-out: pGI50 (converted),0.977 µM
same,CC50,OVCAR-4; [3],8.13 µM
same,TGI,OVCAR-4; read-out: pTGI (converted),2.82 µM
same,GI50,DU-145; read-out: GI50,1.2 µM
same,CC50,DU-145; [2],5.02 µM
same,TGI,DU-145; read-out: TGI,2.46 µM
same,GI50,DU-145; read-out: pGI50 (converted),1.2 µM
same,CC50,DU-145; [3],5.01 µM
same,TGI,DU-145; read-out: pTGI (converted),2.45 µM
same,GI50,SW-620; read-out: GI50,0.204 µM
same,CC50,SW-620; [2],2.48 µM
same,TGI,SW-620; read-out: TGI,0.545 µM
same,GI50,SW-620; read-out: pGI50 (converted),0.204 µM
same,CC50,SW-620; [3],2.51 µM
same,TGI,SW-620; read-out: pTGI (converted),0.55 µM
